Test results reported in the EternaBench riboswitch data.

System: MS2 coat protein
Assay: apparent Kd, MS2 coat protein; higher = weaker binding; RNA-MaP array; FMN 200 µM where present
Procedure, shortened: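 Binding was read on Illumina sequencing-chip clusters where stalled E. coli RNA polymerase had transcribed each design. A titration of SNAP-549-labelled MS2 coat protein began at 0.7 or 1.5 nM and doubled to 3 µM, once without ligand and once with constant ligand, in 100 mM Tris-HCl pH 7.5, 80 mM KCl, 4 mM MgCl2, BSA, DTT, yeast tRNA and Tween-20. The apparent Kd is the median of filtered per-cluster binding-curve fits, based on green signal normalised to red-channel RNA signal and control-cluster median Fmax.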

[1] = designed as: OFF switch for flavin mononucleotide, no ligand
[2] = ligand present: flavin mononucleotide, designed as: OFF switch for flavin mononucleotide
[3] = designed as: ON switch for flavin mononucleotide, no ligand
[4] = ligand present: flavin mononucleotide, designed as: ON switch for flavin mononucleotide

Sequence	apparent Kd [1] [nM]	apparent Kd [2] [nM]	apparent Kd [3] [nM]	apparent Kd [4] [nM]
CCAGACGUUGUAGGAUAUCUGAAAGGAAGUGUAAGAGAAGGAUAGUGUCUGUAAAACAUGAGGAUCACCCAUGUGGGCGCAUCC	19.6	61.9		
CCAGAGACAUAAGGAUAUCGAGUGGAAUACACUCGAGAAGGUAUGUGAAAACAUGAGGAUCACCCAUGUGAUCAAUACUCUGGA			19.4	20.2
CCAGCAACAUGAGGAUCACCCAUGUAGGAUAUCGCUAUUGUAAUCAUGAAACAUGAUUACAAUAGCGAGAAGGACAUAUGCUCC	7.53	10.2		
CCAGGCUGUGUGAGGAUAUGCUGGUCCUUGGAUCAGCAGAAGGCACAUGAGGAUCACCCAUGUGAAUAGCUUGG	16.9	30		
CCAUACCGAGGAUAUACAUGAGGAUCACCCAUGUCAAAACCACGUGUACGGCGGUCUUGUAGAAGGCGGAAAUA	11	16		
CCAUCGUGUGUGAGGAUAUGCUGGUCCUUGGAUCAGCAGAAGGCACAUGAGGAUCACCCAUGUGAAUACGGUGG	18.6	29		
CCAUGACAAAGUCAUGGAUAACGAACAUGAGGAUCACCCAUGUAGGAUAUGCUACUCAAAGAGUAGCAGAAGGACAUGUGUCUU	32.7	165		
CCAUGACCGGAGAAGGCAGUUUGUGGGCCUGUUCCUGUCGGAUACAUGAGGAUCACCCAUGUACCUGAGGAUAUCUGGUCGCAG	5.06	6.13		
CCAUUUCAGUAAGGAUAUAUAAACAUGACGAUACAUGAGGAUCACCCAUGUGUAGAAGGUACUAAUACAUAUAAUGCAAUGCUC	20.4	17.2		
CCCAUCGCAUGAGGAUAUGGUCAGCUUUGCUGACCAGAAGGCAUGUCAAUAGACAUGAGGAUCACCCAUGUAGUUAAGAUGGGA			675	49.2
CCCGCGAUGUCAGGAUAUAGUCGGAGGUGCAGACUAGAAGGGACAUGAGGAUCACCCAUGUGCGUGAAAAUUUAAAACCUAAAU	39.3	119		
CCCGCGAUGUCAGGAUAUAGUCGGAGGUGCAGACUAGAAGGGACAUGAGGAUCACCCAUGUGCGUGAAAAUUUGAAACCCAGGU	46.5	164		
CCCUACGUUUCGUAGCAGUGUCAUCGAGAAGGCCCUGACAUGAGGAUCACCCAUGUUGUUACAUGGGAGGAUAUCGAUGAUGGG			23	6.1
CCCUCAACAUGAGGAUCACCCAUGUAGGAUAUCGCUAUUGUAAUCAUGAAACAUGAUUACAAUAGCGAGAAGGACAUAUGCAAA	25.2	126		
CCCUCACAUGAGGAUCACCCAUGUUAGGAUAUCUACCAGGAGCUAUGAUUAGCCCAACGGAGAAGGAACGUGCA	17.9	17.4		
CCGAAUAAGCAGGAUAUCGAAUCGGAAACGAUUCGAGAAGGGUUAACAUGAGGAUCACCCAUGUUCCUUAACGG	20.3	22.2		
CCGACGAAAGUCGAACGAUGUAGCAGAAGGACAUGAGGAUCACCCAUGUCAGCUGUAACAGCCAUGUAGGAUAUGCUACAUCGC	4.16	5.51		
CCGACGCAAGCAGGAUAUCUACUGGCGAUGGUACAUGAGGAUCACCCAUGUAGAGAAGGGCUAAGUGGAAGGAUGAUUUAAAAG	113	97		
CCGAGAUGUGCAGGAUAUCAGGAUACGGUCCGCUGAGAAGGGCACAUGAGGAUCACCCAUGUGUGCGCAUAGGUGAAAGGCUUU	285	154		
CCGAUAAUGUAGGAUAUCGUAUCGGAAACGAUACGAGAAGGGCAAACAUGAGGAUCACCCAUGUUCCUUAACGG	17.4	18.5		
CCGAUGUUAGGAUAUACUGCCCGUGGGAUAAACGCCGGGUAGUAGAAGGAACAUGAGGAUCACCCAUGUGACAC	39.6	220		
CCGCAUGCUGUCAGGAUAUCGUAGAUAAUAAUAUGCGAGAAGGGACAUGAGGAUCACCCAUGUAAGAGGCGGCC	28.9	37.7		
CCGCUGUGAGGAUAUUAGUAGUAGUCAGAAUAGACUAUUACUGAGAAGGCACAUGAGGAUCACCCAUGUUGCGG	30.8	39		
